Source: PMC5839499 (Biomolecules & Therapeutics, 2018)
“Also recorded” adds a separate entry of the source.

Tests used:
human GPR119 = target: T1, human GPR119 (Homo sapiens, UniProt Q8TDV5); assay: cAMP accumulation assay; format: cell-based
T1 sequence (Q8TDV5 1-335): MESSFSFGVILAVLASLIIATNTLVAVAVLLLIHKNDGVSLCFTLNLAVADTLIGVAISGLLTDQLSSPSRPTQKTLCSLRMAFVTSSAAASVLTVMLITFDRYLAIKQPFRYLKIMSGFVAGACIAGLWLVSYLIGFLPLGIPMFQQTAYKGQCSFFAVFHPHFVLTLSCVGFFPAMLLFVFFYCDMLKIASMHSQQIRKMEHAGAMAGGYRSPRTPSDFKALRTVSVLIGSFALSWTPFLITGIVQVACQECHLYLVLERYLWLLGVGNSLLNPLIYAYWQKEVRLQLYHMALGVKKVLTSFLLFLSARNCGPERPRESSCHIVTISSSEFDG
Outline: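 CHO-K1 cells carry doxycycline-inducible human GPR119 and a CRE-driven beta-lactamase reporter. Cells were seeded at 10⁴ cells/well, induced with doxycycline 1 ug/mL, and treated 5 h with test compound at varying concentrations (DMSO stocks diluted in medium). cAMP was read by ratiometric FRET beta-lactamase substrate, in triplicate per concentration, from ≥3 independent experiments.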

GLUTag cells = assay: GLP-1 release assay; format: cell-based, murine
Outline: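 GLUTag cells (DMEM, 10% FBS) were seeded at 10⁵ cells/well and grown 48 h. They were washed twice with serum-free DMEM, then exposed to 0.1 uM test compound in serum-free DMEM at 37°C for 120 min. Supernatant was clarified by 5-min centrifugation, and GLP-1 was measured by ELISA in triplicate.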

HIT-T15 cells = assay: Insulin release assay; format: cell-based, hamster
Outline: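 HIT-T15 cells were seeded at 2×10⁵ cells/well and grown 48 h. They were washed in Krebs-Ringer bicarbonate buffer (pH 7.4, 0.2% BSA) and preincubated 60 min at 37°C with 5 mM glucose. Stimulation was with 0.1 uM test compound at 15 mM glucose, 60 min, 37°C; GSIS used 100 nM at 0, 3 and 15 mM glucose, 1 h. Supernatant insulin was measured by ELISA in triplicate.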

[1] = system: HIT-T15, GLUTag, and HepG2; assay: Cytotoxicity assay; format: cell-based; conditions: MTT, 48 h
Outline: (§1)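 MTT assay. Cells were seeded at 2–3×10⁴ cells/well and cultured 24 h. Test compound was added at a final 0.1–100 μM for 48 h. MTT (5 mg in PBS, pH 7.2) was added for 4 h at 37°C, then DMSO. Absorbance was read at 540 nm; % viability = treated/untreated absorbance ×100; n=3.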

[2] = Pharmacokinetics of YH18968 in normal mice; format: in vivo, C57BL/6J mice; conditions: male, C57BL/6J, mouse, plasma
Outline: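 Overnight-fasted 8-week-old male C57BL/6J mice, with free access to water, received 1 mg/kg iv via tail vein or oral doses of 1, 10 and 100 mg/kg as a suspension in 0.5% methyl cellulose; n=2 per time point. Plasma underwent protein precipitation and LC-MS/MS quantification. Parameters, including F, came from non-compartmental analysis.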

normal C57BL/6J mice [3] = assay: Oral glucose tolerance test, single administration in normal mice; format: in vivo
normal C57BL/6J mice [4] = assay: Blood active GLP-1 levels after single oral administration in normal mice; format: in vivo; conditions: 10 mg/kg oral, 30 minutes after administration, overnight-fasted mice
Outline: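 Overnight-fasted male C57BL/6J mice (n=6) got a single oral dose of test compound, alone or with linagliptin (1 mg/kg). The control got 0.5% methyl cellulose vehicle. Blood was drawn 30 min after dosing, and active GLP-1 was measured against the vehicle group.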

DIO mice = assay: Oral glucose tolerance test, repeat administration for 4 weeks in DIO mice; format: in vivo
Outline: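 17-week-old male DIO mice were dosed orally once daily for 4 weeks with vehicle (0.5% methyl cellulose), test compound, MBX2982 10 mg/kg, linagliptin 1 mg/kg, or combinations. OGTT was run on days 1 and 29 in overnight-fasted mice: dose, then an oral 2 g/kg glucose bolus 30 min later. Tail-vein glucose was read by glucometer at 0–120 min, and AUC0–2h was calculated.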

[5] = Aqueous solubility in the buffer; format: physicochemical
Cytotoxicity assay [6] = format: cell-based; conditions: mouse, GLUTag L cells
Outline: as §1

Cytotoxicity assay [7] = format: cell-based; conditions: human, HepG2 cells
Outline: as §1

For CC(C)c1nc(N2CCN(c3ncc(-c4ccc(-n5cnn([C@H]6CCOC6)c5=O)c(F)c4)cc3C#N)CC2)no1 [YH18968, (S)-5-(3-fluoro-4-(5-oxo-1-(tetrahydrofuran-3-yl)-1,5-dihydro-4H-1,2,4-triazol-4-yl)phenyl)-2-(4-(5-isopropyl-1,2,4-oxadiazol-3-yl)piperazin-1-yl)nicotinonitrile], the EC50 (human GPR119) was 2.8 nM, the “potency on human GPR119 relative to MBX2982” value (human GPR119; more potent than MBX2982 (EC50 11.2 nM, same assay)) was “approximately 4 fold” and the “potency of human GPR119 activation relative to MBX2982” value (human GPR119; more potent than the reported effect of MBX2982 (EC50 8.33 nM, HEK293)) was “approximately 3 fold”. For the same compound, the GLP-1 secretion (GLUTag cells; GLUTag cell, 0.1 uM, 120 min) was 2.3 fold, the EC50 (GLUTag cells; Mus musculus, GLUTag, read-out: EC50, GLP-1 secretion) was 0.1 nM and the “glucose-stimulated insulin secretion (GSIS)” value (HIT-T15 cells; 100 nM, 3 and 15 mM glucose, 1 h) was “enhanced in a glucose-dependent manner”. For the same compound, the “insulin release without glucose” value (HIT-T15 cells; 100 nM, cells incubated without glucose, 1 h) was “no effect”, the insulin secretion (HIT-T15 cells; HIT-T15 cell, 0.1 uM, 15 mM glucose, 60 min) was 1.9 fold and the “concentration up to which cytotoxicity was not observed” value [1] was 5000 nM. The AUC(0-inf) ([2]; iv, 1 mg/kg) was 1620 ng·h/mL, the AUC(0-t) ([2]; iv, 1 mg/kg) was 1380 ng·h/mL and the MRT ([2]; iv, 1 mg/kg) was 3.4 h. It also gave a Vd ([2]; iv, 1 mg/kg) of 2.11 L/kg, a clearance ([2]; iv, 1 mg/kg) of 10.3 mL/min/kg and a Tmax ([2]; po) of 0.5 h. It also gave a bioavailability ([2]; po) of 4.8 to 40%, an AUC(0-inf) ([2]; po, 1 mg/kg) of 720 ng·h/mL and an AUC(0-t) ([2]; po, 1 mg/kg) of 550 ng·h/mL. The Cmax ([2]; po, 1 mg/kg) was 169 ng/mL, the Tmax ([2]; po, 1 mg/kg) was 0.5 h and the bioavailability ([2]; po, 1 mg/kg) was 40%. It also gave a half-life ([2]; po, 1 mg/kg) of 3.1 h, an AUC(0-inf) ([2]; po, 10 mg/kg) of 2960 ng·h/mL and an AUC(0-t) ([2]; po, 10 mg/kg) of 2470 ng·h/mL. It also gave a Cmax ([2]; po, 10 mg/kg) of 760 ng/mL, a Tmax ([2]; po, 10 mg/kg) of 0.5 h and a bioavailability ([2]; po, 10 mg/kg) of 18%. For the same compound, the half-life ([2]; po, 10 mg/kg) was 2.6 h, the AUC(0-inf) ([2]; po, 100 mg/kg) was 15800 ng·h/mL and the AUC(0-t) ([2]; po, 100 mg/kg) was 6540 ng·h/mL. It also gave a Cmax ([2]; po, 100 mg/kg) of 1470 ng/mL, a Tmax ([2]; po, 100 mg/kg) of 0.5 h and a bioavailability ([2]; po, 100 mg/kg) of 4.8%. The half-life ([2]; po, 100 mg/kg) was 9.2 h, the “AUC for blood glucose in OGTT versus vehicle control” value (normal C57BL/6J mice [3]; single oral 0.1, 1, and 10 mg/kg, dose-dependent) was “significantly lowered” and the “glucose lowering effect compared with 30 mg/kg of MBX2982” value (normal C57BL/6J mice [3]; single oral 1 and 10 mg/kg) was “more potent glucose lowering effects”. For the same compound, the “increase of active GLP-1 levels compared to the vehicle control” value (normal C57BL/6J mice [4]) was 2.7 fold, the “AUC for blood glucose in OGTT versus vehicle control, day 1” value (DIO mice; 1 mg/kg oral once daily, day 1, DIO mice) was “significantly lowered; also recorded: significant decrease” and the “glucose lowering effect compared with 10 mg/kg of MBX2982, day 1” value (DIO mice; 1 mg/kg oral, day 1, DIO mice) was “more potent glucose lowering effect”. For the same compound, the aqueous solubility [5] was “poor”.

With CC#CCn1c(N2CCC[C@@H](N)C2)nc2c1c(=O)n(Cc1nc(C)c3ccccc3n1)c(=O)n2C [linagliptin, reference compound] the “AUC blood glucose level in OGTT” value (DIO mice; 1 mg/kg of linagliptin, DIO mice) was “near normal range”.

For CCc1cnc(N2CCC(c3nc(COc4ccc(-n5cnnn5)cc4)cs3)CC2)nc1 [MBX2982, reference compound], the EC50 (human GPR119) was 11.2 nM, the CC50 at 48 h (Cytotoxicity assay [6]) was 12200 nM and the CC50 at 48 h (Cytotoxicity assay [7]) was 15900 nM. For the same compound, the “concentration up to which cytotoxicity was not observed” value [1] was 1000 nM.
